Assay results: ChEMBL document CHEMBL3243962, “Antileukemic activity of derivatives of 1,2-dimethyl-3,4-bis(hydroxymethyl)-5-phenylpyrrole bis(N-methylcarbamate)” (J Med Chem, 1979)

How the values were obtained:
P388 [1] = experiment: Antitumor activity against mouse P388 cells allografted in CD2F1 mouse assessed as increase in mouse survival at 40 mg/kg, ip of total 9 doses starting 24 hrs post tumor inoculation measured on day 5 of inoculation relative to control; assay type: functional; conditions: route intraperitoneal
Outline: (§1)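 Male CD2F1 mice inoculated ip with 6×10^6 P388 leukemia cells. Dosing was ip as a suspension in distilled water–Tween 80, nine daily doses starting 24 h after inoculation. Activity was read as median survival time of treated vs control mice (% T/C); % T/C ≥ 120 was considered significant. Groups were 6 mice.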

Mus musculus [2] = experiment: Toxicity in mouse P388 cells allografted CD2F1 mouse assessed as mouse survival at 5 mg/kg, ip of total 9 doses starting 24 hrs post tumor inoculation measured on day 5 of inoculation relative to control; assay type: organism-based; set-up: dose 5 mg/kg, route intraperitoneal; conditions: in vivo
Outline: (§2)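 Male CD2F1 mice bearing ip P388 leukemia (6×10^6 cells) were dosed ip with nine daily doses in distilled water–Tween 80 suspension, starting 24 h after inoculation. Survivors per group of 6 were counted on day 5, i.e. 4 days after the first dose. Body-weight change of treated minus control mice was also recorded.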

P388 [3] = experiment: Antitumor activity against mouse P388 cells allografted in CD2F1 mouse assessed as increase in mouse survival at 80 mg/kg, ip of total 9 doses starting 24 hrs post tumor inoculation measured on day 5 of inoculation relative to control; assay type: functional; conditions: route intraperitoneal; outline: as §1
Mus musculus [4] = experiment: Toxicity in mouse P388 cells allografted CD2F1 mouse assessed as body weight loss at 40 mg/kg, ip of total 9 doses starting 24 hrs post tumor inoculation measured on day 5 of inoculation relative to control; assay type: organism-based; set-up: dose 40 mg/kg, route intraperitoneal; conditions: in vivo
Outline: (§3)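 Male CD2F1 mice inoculated ip with 6×10^6 P388 leukemia cells. Compounds given ip as distilled water–Tween 80 suspension, nine daily doses starting 24 h after inoculation; six mice per dose group. Treated-minus-control body-weight change (T − C) and toxicity-day survivors recorded on day 5 (4 days after first dose).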

Mus musculus [5] = experiment: Toxicity in mouse P388 cells allografted CD2F1 mouse assessed as mouse survival at 40 mg/kg, ip of total 9 doses starting 24 hrs post tumor inoculation measured on day 5 of inoculation relative to control; assay type: organism-based; set-up: dose 40 mg/kg, route intraperitoneal; conditions: in vivo; outline: as §2
Mus musculus [6] = experiment: Toxicity in mouse P388 cells allografted CD2F1 mouse assessed as mouse survival at 20 mg/kg, ip of total 9 doses starting 24 hrs post tumor inoculation measured on day 5 of inoculation relative to control; assay type: organism-based; set-up: dose 20 mg/kg, route intraperitoneal; conditions: in vivo; outline: as §2
Mus musculus [7] = experiment: Toxicity in mouse P388 cells allografted CD2F1 mouse assessed as body weight loss at 80 mg/kg, ip of total 9 doses starting 24 hrs post tumor inoculation measured on day 5 of inoculation relative to control; assay type: organism-based; set-up: dose 80 mg/kg, route intraperitoneal; conditions: in vivo; outline: as §3
Mus musculus [8] = experiment: Toxicity in mouse P388 cells allografted CD2F1 mouse assessed as body weight loss at 10 mg/kg, ip of total 9 doses starting 24 hrs post tumor inoculation measured on day 5 of inoculation relative to control; assay type: organism-based; set-up: dose 10 mg/kg, route intraperitoneal; conditions: in vivo; outline: as §3
Mus musculus [9] = experiment: Toxicity in mouse P388 cells allografted CD2F1 mouse assessed as body weight loss at 5 mg/kg, ip of total 9 doses starting 24 hrs post tumor inoculation measured on day 5 of inoculation relative to control; assay type: organism-based; set-up: dose 5 mg/kg, route intraperitoneal; conditions: in vivo; outline: as §3
Mus musculus [10] = experiment: Toxicity in mouse P388 cells allografted CD2F1 mouse assessed as body weight loss at 20 mg/kg, ip of total 9 doses starting 24 hrs post tumor inoculation measured on day 5 of inoculation relative to control; assay type: organism-based; set-up: dose 20 mg/kg, route intraperitoneal; conditions: in vivo; outline: as §3
P388 [11] = experiment: Antitumor activity against mouse P388 cells allografted in CD2F1 mouse assessed as increase in mouse survival at 5 mg/kg, ip of total 9 doses starting 24 hrs post tumor inoculation measured on day 5 of inoculation relative to control; assay type: functional; conditions: route intraperitoneal; outline: as §1
P388 [12] = experiment: Antitumor activity against mouse P388 cells allografted in CD2F1 mouse assessed as increase in mouse survival at 10 mg/kg, ip of total 9 doses starting 24 hrs post tumor inoculation measured on day 5 of inoculation relative to control; assay type: functional; conditions: route intraperitoneal; outline: as §1
Mus musculus [13] = experiment: Toxicity in mouse P388 cells allografted CD2F1 mouse assessed as mouse survival at 10 mg/kg, ip of total 9 doses starting 24 hrs post tumor inoculation measured on day 5 of inoculation relative to control; assay type: organism-based; set-up: dose 10 mg/kg, route intraperitoneal; conditions: in vivo; outline: as §2
Mus musculus [14] = experiment: Toxicity in mouse P388 cells allografted CD2F1 mouse assessed as mouse survival at 80 mg/kg, ip of total 9 doses starting 24 hrs post tumor inoculation measured on day 5 of inoculation relative to control; assay type: organism-based; set-up: dose 80 mg/kg, route intraperitoneal; conditions: in vivo; outline: as §2
P388 [15] = experiment: Antitumor activity against mouse P388 cells allografted in CD2F1 mouse assessed as increase in mouse survival at 20 mg/kg, ip of total 9 doses starting 24 hrs post tumor inoculation measured on day 5 of inoculation relative to control; assay type: functional; conditions: route intraperitoneal; outline: as §1
Mus musculus [16] = experiment: Toxicity in mouse P388 cells allografted CD2F1 mouse assessed as mouse survival at 7.5 mg/kg, ip of total 9 doses starting 24 hrs post tumor inoculation measured on day 5 of inoculation relative to control; assay type: organism-based; set-up: dose 7.5 mg/kg, route intraperitoneal; conditions: in vivo; outline: as §2
Mus musculus [17] = experiment: Toxicity in mouse P388 cells allografted CD2F1 mouse assessed as body weight loss at 30 mg/kg, ip of total 9 doses starting 24 hrs post tumor inoculation measured on day 5 of inoculation relative to control; assay type: organism-based; set-up: dose 30 mg/kg, route intraperitoneal; conditions: in vivo; outline: as §3
Mus musculus [18] = experiment: Toxicity in mouse P388 cells allografted CD2F1 mouse assessed as body weight loss at 15 mg/kg, ip of total 9 doses starting 24 hrs post tumor inoculation measured on day 5 of inoculation relative to control; assay type: organism-based; set-up: dose 15 mg/kg, route intraperitoneal; conditions: in vivo; outline: as §3
P388 [19] = experiment: Antitumor activity against mouse P388 cells allografted in CD2F1 mouse assessed as increase in mouse survival at 15 mg/kg, ip of total 9 doses starting 24 hrs post tumor inoculation measured on day 5 of inoculation relative to control; assay type: functional; conditions: route intraperitoneal; outline: as §1
P388 [20] = experiment: Antitumor activity against mouse P388 cells allografted in CD2F1 mouse assessed as increase in mouse survival at 7.5 mg/kg, ip of total 9 doses starting 24 hrs post tumor inoculation measured on day 5 of inoculation relative to control; assay type: functional; conditions: route intraperitoneal; outline: as §1
P388 [21] = experiment: Antitumor activity against mouse P388 cells allografted in CD2F1 mouse assessed as increase in mouse survival at 60 mg/kg, ip of total 9 doses starting 24 hrs post tumor inoculation measured on day 5 of inoculation relative to control; assay type: functional; conditions: route intraperitoneal; outline: as §1
Mus musculus [22] = experiment: Toxicity in mouse P388 cells allografted CD2F1 mouse assessed as mouse survival at 15 mg/kg, ip of total 9 doses starting 24 hrs post tumor inoculation measured on day 5 of inoculation relative to control; assay type: organism-based; set-up: dose 15 mg/kg, route intraperitoneal; conditions: in vivo; outline: as §2
Mus musculus [23] = experiment: Toxicity in mouse P388 cells allografted CD2F1 mouse assessed as body weight loss at 7.5 mg/kg, ip of total 9 doses starting 24 hrs post tumor inoculation measured on day 5 of inoculation relative to control; assay type: organism-based; set-up: dose 7.5 mg/kg, route intraperitoneal; conditions: in vivo; outline: as §3
P388 [24] = experiment: Antitumor activity against mouse P388 cells allografted in CD2F1 mouse assessed as increase in mouse survival at 30 mg/kg, ip of total 9 doses starting 24 hrs post tumor inoculation measured on day 5 of inoculation relative to control; assay type: functional; conditions: route intraperitoneal; outline: as §1
Mus musculus [25] = experiment: Toxicity in mouse P388 cells allografted CD2F1 mouse assessed as body weight loss at 120 mg/kg, ip of total 9 doses starting 24 hrs post tumor inoculation measured on day 5 of inoculation relative to control; assay type: organism-based; set-up: dose 120 mg/kg, route intraperitoneal; conditions: in vivo; outline: as §3
Mus musculus [26] = experiment: Toxicity in mouse P388 cells allografted CD2F1 mouse assessed as mouse survival at 30 mg/kg, ip of total 9 doses starting 24 hrs post tumor inoculation measured on day 5 of inoculation relative to control; assay type: organism-based; set-up: dose 30 mg/kg, route intraperitoneal; conditions: in vivo; outline: as §2
Mus musculus [27] = experiment: Toxicity in mouse P388 cells allografted CD2F1 mouse assessed as body weight loss at 60 mg/kg, ip of total 9 doses starting 24 hrs post tumor inoculation measured on day 5 of inoculation relative to control; assay type: organism-based; set-up: dose 60 mg/kg, route intraperitoneal; conditions: in vivo; outline: as §3

Q: Which results are given for `CNC(=O)OCc1c(COC(=O)NC)c(-c2ccc(S(=O)(=O)c3ccccc3)cc2)n(C)c1C`?
A: T/C (P388 [1]): 153%; Activity (Mus musculus [2]): Non-toxic; T/C (P388 [3]): 153%; Activity (Mus musculus [4]): 3.1 g; Activity (Mus musculus [5]): Non-toxic; Activity (Mus musculus [6]): Non-toxic; Activity (Mus musculus [7]): 3.6 g; Activity (Mus musculus [8]): 0.9 g; Activity (Mus musculus [9]): 1.3 g; Activity (Mus musculus [10]): 1.9 g; T/C (P388 [11]): 137%; T/C (P388 [12]): 136%; Activity (Mus musculus [13]): Non-toxic; Activity (Mus musculus [14]): Non-toxic; T/C (P388 [15]): 146%

Q: Which Activity (Mus musculus [16]) does the source give for `CCCCOc1ccc(-c2c(COC(=O)NC)c(COC(=O)NC)c(C)n2C)cc1` here?
A: Non-toxic

Q: What about the Activity (Mus musculus [17]) of the same molecule?
A: 2.8 g

Q: And the Activity (Mus musculus [18])?
A: 2.1 g

Q: And the T/C (P388 [19])?
A: 146%

Q: What about the T/C (P388 [20]) of the same molecule?
A: 137%

Q: And the T/C (P388 [21])?
A: 90%

Q: What about the Activity (Mus musculus [22]) of the same molecule?
A: Non-toxic

Q: And the Activity (Mus musculus [23])?
A: 1.3 g

Q: What about the T/C (P388 [24]) of the same molecule?
A: 144%

Q: What about the Activity (Mus musculus [25]) of the same molecule?
A: 3.4 g

Q: What about the Activity (Mus musculus [26]) of the same molecule?
A: Non-toxic

Q: And the Activity (Mus musculus [27])?
A: 4.1 g
